Laboratory results from ChEMBL document CHEMBL1131001, “Syntheses and anticholinesterase activities of (3aS)-N1, N8-bisnorphenserine, (3aS)-N1,N8-bisnorphysostigmine, their antipodal isomers, and other potential metabolites of phenserine” (J Med Chem, 1998).

Each molecule was assayed against T1, Acetylcholinesterase (Homo sapiens, UniProt P22303) (assay: Anticholinesterase activity against erythrocyte acetylcholinesterase (AChE) in humans.).
T1 sequence (P22303 whole entry): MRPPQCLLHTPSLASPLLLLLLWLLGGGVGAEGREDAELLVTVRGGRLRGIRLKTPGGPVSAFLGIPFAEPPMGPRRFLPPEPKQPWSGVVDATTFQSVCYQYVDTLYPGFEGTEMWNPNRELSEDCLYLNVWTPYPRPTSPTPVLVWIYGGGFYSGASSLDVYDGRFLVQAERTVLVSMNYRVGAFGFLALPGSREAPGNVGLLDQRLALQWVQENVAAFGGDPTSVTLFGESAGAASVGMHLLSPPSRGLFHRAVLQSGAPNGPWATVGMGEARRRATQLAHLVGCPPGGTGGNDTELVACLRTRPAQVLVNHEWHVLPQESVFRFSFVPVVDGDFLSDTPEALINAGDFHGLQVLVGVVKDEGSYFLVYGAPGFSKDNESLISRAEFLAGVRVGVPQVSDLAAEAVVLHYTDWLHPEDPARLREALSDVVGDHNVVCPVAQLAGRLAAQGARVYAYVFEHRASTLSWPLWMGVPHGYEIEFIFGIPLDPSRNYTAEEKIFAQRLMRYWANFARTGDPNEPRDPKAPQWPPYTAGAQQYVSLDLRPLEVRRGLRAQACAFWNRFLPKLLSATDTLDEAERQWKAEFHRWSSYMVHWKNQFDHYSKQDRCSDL
Procedure, shortened: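 Human red blood cells, freshly collected, were washed five times in isotonic saline, lysed in 0.1 M Na3PO4 pH 7.4 with 0.5% Triton-X, and diluted 1:200. Compounds in half-log dilutions from 0.3 nM were preincubated with enzyme for 30 min at room temperature in pH 8.0 phosphate.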
With `C[C@]12CCNC1Nc1ccc(OC(=O)Nc3ccccc3)cc12` (stereo not given in full) the IC50 was 231 nM. `CNC(=O)Oc1ccc2c(c1)[C@]1(C)CCNC1N2` (stereo not given in full) showed an IC50 of 10.9 nM. With `CNC(=O)Oc1ccc2c(c1)[C@@]1(C)CCN(Cc3ccccc3)C1N2Cc1ccccc1` (stereo not given in full) the IC50 was 3560 nM. Molecule `CNC(=O)Oc1ccc2c(c1)[C@@]1(C)CCNC1N2` (stereo not given in full) has an IC50 of 1490 nM. `CNC(=O)Oc1ccc2c(c1)[C@]1(C)CCN(Cc3ccccc3)C1N2Cc1ccccc1` (stereo not given in full) was tested, and the IC50 was 1090 nM. In the case of `C[C@@]12CCN(Cc3ccccc3)C1N(Cc1ccccc1)c1ccc(OC(=O)Nc3ccccc3)cc12` (single isomer, unassigned; (-)), the IC50 is reported as 41100 nM.

The molecules below were run against T1, Acetylcholinesterase (assay: Anticholinesterase activity against erythrocyte acetylcholinesterase (AChE) in humans.(no detectable activity at 3*10e-5 M)).
For `CN1CC[C@@]2(C)c3cc(O)ccc3N(C)[C@@H]12`, the IC50 was “No detectable activity”. With `CN1CC[C@@]2(C)C3=CC(=O)C(=O)C=C3N(C)C12` (stereo not given in full) the IC50 was “No detectable activity”. With `C[C@]12CCN(Cc3ccccc3)C1N(Cc1ccccc1)c1ccc(OC(=O)Nc3ccccc3)cc12` (stereo not given in full) the IC50 was “No detectable activity”.

These molecules were tested against T2, Cholinesterase (Homo sapiens, UniProt P06276) (assay: Anticholinesterase activity against plasma Butyrylcholinesterase (BChE) in humans.).
T2 sequence (P06276 whole entry): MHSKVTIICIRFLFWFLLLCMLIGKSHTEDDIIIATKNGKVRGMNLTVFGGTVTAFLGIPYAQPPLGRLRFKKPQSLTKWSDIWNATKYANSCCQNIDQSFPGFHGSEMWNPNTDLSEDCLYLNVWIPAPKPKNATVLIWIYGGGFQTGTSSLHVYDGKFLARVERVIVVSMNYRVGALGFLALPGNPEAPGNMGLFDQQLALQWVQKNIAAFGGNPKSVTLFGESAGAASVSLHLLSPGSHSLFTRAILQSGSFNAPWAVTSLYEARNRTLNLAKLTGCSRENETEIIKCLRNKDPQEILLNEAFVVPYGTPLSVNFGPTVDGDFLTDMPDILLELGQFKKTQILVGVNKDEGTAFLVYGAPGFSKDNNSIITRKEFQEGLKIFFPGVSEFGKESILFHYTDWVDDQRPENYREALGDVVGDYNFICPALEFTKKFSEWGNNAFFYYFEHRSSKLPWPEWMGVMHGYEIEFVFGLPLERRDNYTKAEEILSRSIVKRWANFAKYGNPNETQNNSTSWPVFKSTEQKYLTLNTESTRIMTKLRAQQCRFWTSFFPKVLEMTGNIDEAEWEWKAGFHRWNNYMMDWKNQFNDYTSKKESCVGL
Format: cell-free
Molecule `C[C@]12CCNC1Nc1ccc(OC(=O)Nc3ccccc3)cc12` (stereo not given in full) has an IC50 of 952 nM. Work on `CNC(=O)Oc1ccc2c(c1)[C@]1(C)CCNC1N2` (stereo not given in full) yielded an IC50 of 2.4 nM. For `C[C@@]12CCNC1Nc1ccc(OC(=O)Nc3ccccc3)cc12` (stereo not given in full), the IC50 was 897 nM. Molecule `CNC(=O)Oc1ccc2c(c1)[C@@]1(C)CCN(Cc3ccccc3)C1N2Cc1ccccc1` (stereo not given in full) has an IC50 of 776 nM. With `CNC(=O)Oc1ccc2c(c1)[C@@]1(C)CCNC1N2` (stereo not given in full) the IC50 was 237 nM. `CNC(=O)Oc1ccc2c(c1)[C@]1(C)CCN(Cc3ccccc3)C1N2Cc1ccccc1` (stereo not given in full) gave an IC50 of 8.1 nM. `CN1c2ccc(OC(=O)Nc3ccccc3)cc2[C@]2(C)CCNC12` (stereo not given in full) was tested, and the IC50 was 612 nM. `C[C@@]12CCN(Cc3ccccc3)C1N(Cc1ccccc1)c1ccc(OC(=O)Nc3ccccc3)cc12` (single isomer, unassigned; (-)) gave an IC50 of 513 nM.

These molecules were tested against T2, Cholinesterase (assay: Anticholinesterase activity against plasma Butyrylcholinesterase (BChE) in humans.(no detectable activity at 3*10e-5 M)).
Format: cell-free
With `CN1CC[C@@]2(C)c3cc(O)ccc3N(C)[C@@H]12` the IC50 was “No detectable activity”. `CN1CC[C@@]2(C)C3=CC(=O)C(=O)C=C3N(C)C12` (stereo not given in full) was tested, and the IC50 was “No detectable activity”. With `C[C@]12CCN(Cc3ccccc3)C1N(Cc1ccccc1)c1ccc(OC(=O)Nc3ccccc3)cc12` (stereo not given in full) the IC50 was “No detectable activity”.
